Data reported in ChEMBL document CHEMBL1667754, “Synthesis and biological activity of pyrazolothienotetrahydroisoquinoline and [1,2,4]triazolo[3,4-a]thienotetrahydroisoquinoline derivatives” (2011).

Experiments:
Escherichia coli = assay: Antibacterial activity against Escherichia coli at 50 uL/well by well diffusion assay; assay type: functional
Summary of the method: (§1)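 Bauer-type diffusion assay. Test compounds were at 2% in DMSO. The read-out was the diameter (mm) of the inhibition zone, with chloramphenicol as the reference agent.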

Micrococcus luteus = assay: Antibacterial activity against Micrococcus luteus at 50 uL/well by well diffusion assay; assay type: functional; summary of the method: as §1
Trichophyton rubrum = assay: Antifungal activity against Trichophyton rubrum at 50 uL/well by well diffusion assay; assay type: functional
Summary of the method: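 Agar discs (10 mm) carrying spores and hyphae were shaken in sterile distilled water. 1 mL of the spore suspension was plated and mixed with 15 mL molten SDA, then left to set. Compounds were at 2% in DMSO, applied per Bauer's diffusion method. The read-out was the inhibition zone (mm).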

Aspergillus niger = assay: Antifungal activity against Aspergillus niger at 2% by disc diffusion assay
Fusarium oxysporum = assay: Antifungal activity against Fusarium oxysporum at 2% by disc diffusion assay
Aspergillus flavus = assay: Antifungal activity against Aspergillus flavus at 2% by disc diffusion assay
Geotrichum candidum = assay: Antifungal activity against Geotrichum candidum at 2% by disc diffusion assay
Candida albicans = assay: Antifungal activity against Candida albicans at 200 ug/disc by disc diffusion assay
[1] = test system: Scopulariopsis brevicaulis; assay: Antifungal activity against Scopulariopsis brevicaulis at 2% by disc diffusion assay
Bacillus cereus = assay: Antibacterial activity against Bacillus cereus at 200 ug/disc by disc diffusion assay
Serratia marcescens = assay: Antibacterial activity against Serratia marcescens at 200 ug/disc by disc diffusion assay
Staphylococcus aureus = assay: Antibacterial activity against Staphylococcus aureus at 200 ug/disc by disc diffusion assay
Pseudomonas aeruginosa = assay: Antibacterial activity against Pseudomonas aeruginosa at 200 ug/disc by disc diffusion assay

SMILES | diameter of the inhibition zone (DIZ) (Escherichia coli) [mm] | diameter of the inhibition zone (DIZ) (Micrococcus luteus) [mm] | diameter of the inhibition zone (DIZ) (Trichophyton rubrum) [mm] | diameter of the inhibition zone (DIZ) (Aspergillus niger) [mm] | diameter of the inhibition zone (DIZ) (Fusarium oxysporum) [mm] | diameter of the inhibition zone (DIZ) (Aspergillus flavus) [mm] | diameter of the inhibition zone (DIZ) (Geotrichum candidum) [mm] | diameter of the inhibition zone (DIZ) (Candida albicans) [mm] | diameter of the inhibition zone (DIZ) [1] [mm] | diameter of the inhibition zone (DIZ) (Bacillus cereus) [mm] | diameter of the inhibition zone (DIZ) (Serratia marcescens) [mm] | diameter of the inhibition zone (DIZ) (Staphylococcus aureus) [mm] | diameter of the inhibition zone (DIZ) (Pseudomonas aeruginosa) [mm]
N#Cc1c2c(c3[nH]ncn3c1=S)CCCC2 | 10 | 12 | 0 | 0 | 0 | 0 | 0 | 10 | 0 | 15 | 10 | 8 | 0
N#Cc1c(SCC(N)=O)nc(NN)c2c1CCCC2 | 11 | 0 | 0 | 0 | 10 | 0 | 10 | 0 | 0 | 0 | 8 | 0 | 0
N#Cc1c(SCC(=O)c2ccccc2)nc(NN)c2c1CCCC2 | 0 | 0 | 12 | 0 | 0 | 0 | 12 | 0 | 0 | 0 | 0 | 10 | 0
N#Cc1c2c(c(NN)[nH]c1=S)CCCC2 | 14 | 14 | 17 | 12 | 13 | 10 | 0 | 12 | 0 | 20 | 0 | 11 | 0
CCOC(=O)c1sc2c(c1N)c1c(c3nncn32)CCCC1 | 11 | 0 | 0 | 0 | 0 | 8 | 0 | 10 | 0 | 8 | 10 | 10 | 0
CC(=O)c1sc2c(c1N)c1c(c3nncn32)CCCC1 | 0 | 0 | 0 | 0 | 0 | 0 | 0 | 0 | 0 | 0 | 0 | 0 | 0
